Source: PubChem BioAssay
Most compounds without a hit are left out; they make up all but 3.7% or so of the library.
Kir21 block – inhibitors of mouse Kir2.1 inward-rectifier potassium channel | P35561 | HEK293-Kir2.1, FluxOR thallium flux fluorescence; stronger effect = lower value | B-score at 10 µM | 0.85% of 310,000 active;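 active = fluorescence ratio B-score at or below minus 3 SD of library scores, with starting-brightness B-score within 2 SD, cut at about -4.2 in these data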;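 also: channel flux triggered by added potassium and thallium sulfate stimulus; B-score of peak minus minimum fluorescence over baseline after thallium stimulus; more negative B-score means stronger Kir2.1 block with less thallium influx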
KCNQ1 block – human KCNQ1 channel inhibition; CHO-K1 KCNQ1, FluxOR thallium flux fluorescence; stronger effect = higher value; AID 2642; P51787; 1.3% of 310,000 active; B-score at 10 µM;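 active = compounds whose thallium flux B-score, printed positive for inhibition, exceeds three library SD while starting fluorescence stays within three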;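 also: channel opened by potassium depolarization with thallium stimulus after 20 min compound exposure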
Target sequence (P51787 whole entry, looked up): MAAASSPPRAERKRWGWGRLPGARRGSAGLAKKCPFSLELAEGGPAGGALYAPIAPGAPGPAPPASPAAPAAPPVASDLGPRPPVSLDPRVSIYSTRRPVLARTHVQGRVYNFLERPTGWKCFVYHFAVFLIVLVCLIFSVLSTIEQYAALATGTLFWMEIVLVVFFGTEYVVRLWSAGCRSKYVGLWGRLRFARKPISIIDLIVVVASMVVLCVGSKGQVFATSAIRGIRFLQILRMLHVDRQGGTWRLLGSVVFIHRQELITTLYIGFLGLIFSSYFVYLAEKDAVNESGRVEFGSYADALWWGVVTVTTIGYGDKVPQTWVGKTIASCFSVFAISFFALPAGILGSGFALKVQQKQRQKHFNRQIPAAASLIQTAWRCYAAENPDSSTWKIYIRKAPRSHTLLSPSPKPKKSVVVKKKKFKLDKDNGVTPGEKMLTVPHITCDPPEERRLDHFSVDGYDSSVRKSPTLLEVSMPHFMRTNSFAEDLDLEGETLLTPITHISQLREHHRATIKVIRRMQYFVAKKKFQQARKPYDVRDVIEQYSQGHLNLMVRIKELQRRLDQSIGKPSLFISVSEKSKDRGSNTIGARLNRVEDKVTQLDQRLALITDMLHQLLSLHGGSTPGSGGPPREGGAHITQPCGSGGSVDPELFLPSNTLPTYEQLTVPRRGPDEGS
hERG rescue – compounds protecting human hERG from proarrhythmic drug block | CHO-hERG, FluxOR thallium flux, dofetilide IC70 present | activation (rescue from dofetilide block), less the hit threshold, % at 10 µM | 0.51% of 310,000 active | AID 1511;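 active = activation above the mean of controls blocked by dofetilide plus 5 SD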;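 also: thallium influx through hERG after potassium depolarization seen as dye fluorescence rise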
KCNK3 block – human KCNK3 channel inhibition, primary screen. O14649. CHO-KCNK3 thallium flux, FluxOR fluorescence; stronger effect = lower value. B-score at 10 µM. 0.84% of 340,000 active;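 active = B-score under library mean minus 4 SD, starting fluorescence ratio at most library mean plus 5 SD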;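 also: more negative B-score means stronger inhibition of thallium flux through KCNK3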
KCNK9 block – blocks the human KCNK9 two-pore domain potassium channel. Q9NPC2. HEK293 KCNK9, FluxOR thallium flux fluorescence; stronger effect = lower value. B-score at 10 µM. 1.2% of 310,000 active. AID 488922;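 active = ratio B-score over 3 SD below the library mean, with starting fluorescence within 5 SD of its mean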;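 also: negative B-score means less thallium flux so channel inhibition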
KCNQ1 act – potentiators or activators of human KCNQ1 potassium channel; 0.35% of 310,000 active; P51787; B-score at 10 µM; CHO-K1 KCNQ1, thallium flux FluxOR fluorescence; stronger effect = higher value; AID 2648;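 active = fluorescence ratio B-score, a plate-corrected score, at least three library SD, with initial intensity B-score within 5 SD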
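System: CHO-K1 cells stably expressing KCNQ1 / Medium: assay buffer for compound exposure, DMSO matched across wells / Reagent: thallium- and potassium-containing depolarizing buffer / Compound: one concentration, matched DMSO / Incubation: 20 min compound pretreatment at room temperature / Measured by: kinetic FluxOR fluorescence, 10 s baseline plus 110 s post-stimulus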
Of the large screens only hits and unclear results are named; the others gave an inactive call.

Cc1nnc(SCc2ccc(F)cc2)n1NC/C=C/c1ccccc1	Kir21 block -5.06
CC1CCCC(C)N1C(=O)COC(=O)Cc1c[nH]c2ccccc12 (stereo unspecified)	none
COc1cccc(/C=N/Nc2ccc(C(=O)O)cc2)c1O	hERG rescue 5.5
Cc1ccc2nc(NC(=O)C3CCN(S(=O)(=O)c4cc([N+](=O)[O-])ccc4Cl)CC3)sc2c1	KCNQ1 block 9
CNC(=O)CSc1nnc(-c2ccco2)n1-c1ccc(C)cc1	hERG rescue 48
O=C(/C(N=Nc1cccc([N+](=O)[O-])c1)=C(/O)c1ccc(Br)cc1)C(F)(F)F	KCNQ1 block 9, KCNK9 block -9.2 (no result: KCNK3 block)
O=C1CC2(CCCCC2)Oc2ccccc21	hERG rescue 5.4
CC(=O)c1c(C)[nH]c(C(=O)Nc2ccc(F)cc2F)c1C	none
O=C(Cc1c[nH]c2ccccc12)NCc1ccc(Cl)cc1Cl	Kir21 block -4.25
Cc1ccc(Cn2c(=N)n(CC(=O)c3ccccc3)c3ccccc32)cc1	Kir21 block -8.9
CCCCn1nc(C(=O)N[C@@H](CCSC)c2nc3ccccc3[nH]2)c2ccccc2c1=O	KCNK9 block -7.5
Cc1cc(C=O)c2c(c1)C=CC1(Oc3ccccc3C(=O)N1C)O2 (stereo unspecified)	hERG rescue 21 (no result: KCNK3 block)
O=C(NC(=S)NCCO)c1sc2ccccc2c1Cl	none
O=C(Nc1ccc(Cl)cc1)Nc1cccc2nsnc12	none
N#CCCN(C(=O)COC(=O)c1cc(=O)c2ccccc2o1)c1ccccc1	none (no result: Kir21 block, KCNQ1 block, hERG rescue, KCNK9 block, KCNQ1 act)
CCCCCCCC(=O)Nc1ccc(C(=O)N/N=C/c2cccc([N+](=O)[O-])c2)cc1	hERG rescue 8.9
Cn1cc([N+](=O)[O-])c(C(=O)N/N=C/c2ccccc2)n1	hERG rescue 4.7
Cc1cc(NC(=O)c2cccs2)n(-c2nc3ccccc3[nH]2)n1	none
CCOC(=O)C1=C(c2ccccc2)NC(SCC(=O)Nc2ccc(C)cc2)=C(C#N)C1c1ccco1 (stereo unspecified)	none
O=C(C(Cc1ccccc1)n1cccc1)N1CCN(Cc2ccccc2)CC1 (stereo unspecified)	none
CCC(=O)c1ccc(OCc2ccc(C(=O)c3ccccc3)cc2)cc1	none
C/C(=C\C(=O)c1ccccc1)NNC(=O)c1ccc(Cl)cc1	hERG rescue 6.5
COc1ccc(N(C(=O)c2snc(C(N)=O)c2N)C(C(=O)NC2CCCC2)c2cc(OC)ccc2OC)cc1 (stereo unspecified)	none
CCOC(=O)c1ccc(Nc2ncnc3ccc(C)cc23)cc1	none
CC(C)c1ccc(CNc2ccc([N+](=O)[O-])cn2)cc1	KCNQ1 block 7
COc1ccc(CCNC(=S)NC(=O)c2cccc([N+](=O)[O-])c2)cc1OC	none
CC(=O)c1ccccc1OC(=O)c1ccc(-c2ccccc2)cc1	KCNK9 block -6.7
CC(=O)c1ccc(OCc2ncc(C(F)(F)F)cc2Cl)cc1	none
O=C(Nc1nc(-c2ccccc2)cs1)c1cccs1	none
CS(=O)(=O)c1ccc2nc(NC(=O)c3ccco3)sc2c1	none
CC(C)COc1cccc(C(=O)N(C)CC(=O)Nc2cccc3ccccc23)c1	none (no result: Kir21 block, KCNQ1 block, hERG rescue, KCNK9 block, KCNQ1 act)
COC(=O)c1ccccc1-c1c2ccc(=N)cc-2oc2cc(N)ccc12	none (no result: Kir21 block, KCNQ1 block, hERG rescue, KCNK9 block, KCNQ1 act)
CCCOC(=S)NC(=O)c1sc2ccccc2c1Cl	hERG rescue 15, KCNQ1 act 49
Cc1onc(-c2ccccc2)c1CNS(=O)(=O)c1ccccc1[N+](=O)[O-]	Kir21 block -6.88
COC(=O)c1sc(NC(=S)NC(=O)c2cccc(C)c2)nc1C	hERG rescue 6.2
CC1CCCN(C(=O)c2ccc(OC3CCN(CCc4ccccc4)CC3)cc2)C1 (stereo unspecified)	Kir21 block -4.5
COc1cccc(/C=N/N2C(=O)CSC2=S)c1O	none
Cc1ccc(C(=O)CC(=O)COc2ccc(Cl)cc2)cc1	KCNQ1 act 17
O=C(CN1CCN(C(=O)C2CCN(C(=O)/C=C/c3ccccc3)CC2)CC1)Nc1ccccc1Cl	none (no result: Kir21 block, KCNQ1 block, hERG rescue, KCNK9 block, KCNQ1 act)
COCCn1c(=S)[nH]c2sc3c(c2c1=O)CCCC3	hERG rescue 17, KCNQ1 act 30
